Where a chain is given by its changes, count along the chain named.
Assays:
[1] = system: T1, Nonstructural protein 5A (Hepatitis C virus), Q5L478 [Y93N]; experiment: Inhibition of NS5A Y93N mutant in HuH7 cell infected HCV genotype 1a H77 assessed as decrease in viral replication after 4 days by luciferase reporter gene assay relative to wild type protein; details: Hepatitis C virus (isolate H77)
T1 sequence (whole entry): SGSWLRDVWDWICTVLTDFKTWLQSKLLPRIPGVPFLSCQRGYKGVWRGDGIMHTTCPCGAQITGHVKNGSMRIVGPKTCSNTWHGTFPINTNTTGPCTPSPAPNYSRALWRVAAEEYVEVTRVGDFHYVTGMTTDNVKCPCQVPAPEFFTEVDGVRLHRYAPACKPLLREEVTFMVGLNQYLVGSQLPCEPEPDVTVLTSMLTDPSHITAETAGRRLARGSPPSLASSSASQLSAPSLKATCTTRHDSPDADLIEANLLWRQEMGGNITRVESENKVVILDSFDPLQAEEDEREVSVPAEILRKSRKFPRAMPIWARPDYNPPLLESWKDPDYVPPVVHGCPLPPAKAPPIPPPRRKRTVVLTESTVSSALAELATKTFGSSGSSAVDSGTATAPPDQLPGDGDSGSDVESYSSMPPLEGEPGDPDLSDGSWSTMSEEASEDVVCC
Summary of the method: (§1)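 Stable subgenomic luciferase replicons in Huh-7 cells: genotype 1a-H77 carrying NS5A substitutions M28T, Q30E, Q30R, Y93C, Y93H or Y93N, tested alongside the wild-type replicon. Cells are incubated 4 days with compound in DMEM with 5% FBS. Luciferase read-out, EC50 by 4-parameter logistic fit, and fold change versus wild type.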

[2] = AUClast in monkey at 2.5 mg/kg, po by LC-MS method; format: ADME, organism-based, Macaca mulatta; design: dose 2.5 mg/kg, time 0 - last, route oral; details: rhesus monkey, in vivo
Summary of the method: (§2)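 Single dose in dog or monkey, 1 mg/kg IV or 2.5 mg/kg PO. Plasma drug measured by LC-MS after acetonitrile protein precipitation with an internal standard. Quantified by linear regression of parent/internal-standard peak-area ratio against spiked standards.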

[3] = Cmax in dog at 2.5 mg/kg, po by LC-MS method; format: ADME, organism-based, Canis lupus familiaris; design: dose 2.5 mg/kg, route oral; details: in vivo; summary of the method: as §2
[4] = AUClast in monkey at 1 mg/kg, iv by LC-MS method; format: ADME, organism-based, Macaca mulatta; design: dose 1 mg/kg, time 0 - last, route intravenous; details: rhesus monkey, in vivo; summary of the method: as §2
[5] = system: T2, Nonstructural protein 5A (Hepatitis C virus), Q5L478 [Y93H]; experiment: Inhibition of NS5A Y93H mutant in HuH7 cell infected HCV genotype 1a H77 assessed as decrease in viral replication after 4 days by luciferase reporter gene assay relative to wild type protein; details: Hepatitis C virus (isolate H77); summary of the method: as §1
T2 sequence (whole entry): T1 sequence (whole entry) with N93H

[6] = system: T1, Nonstructural protein 5A (Hepatitis C virus), Q5L478 [Y93N]; experiment: Inhibition of NS5A Y93N mutant in HuH7 cell infected HCV genotype 1b Con1 assessed as decrease in viral replication after 4 days by luciferase reporter gene assay relative to wild type protein; details: Hepatitis C virus (isolate Con1)
Summary of the method: as §1, with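 “1b-Con1” for “1a-H77”, “NS5A” for “NS5A substitutions M28T, Q30E, Q30R, Y93C,”, “from a” for “by”, “expressed as” for “and”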

[7] = system: T2, Nonstructural protein 5A (Hepatitis C virus), Q5L478 [Y93H]; experiment: Inhibition of NS5A Y93H mutant in HuH7 cell infected HCV genotype 1b Con1 assessed as decrease in viral replication after 4 days by luciferase reporter gene assay relative to wild type protein; details: Hepatitis C virus (isolate Con1)
Summary of the method: as §1, with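 “1b-Con1” for “1a-H77”, “NS5A” for “NS5A substitutions M28T, Q30E, Q30R, Y93C,”, “from a” for “by”, “expressed as” for “and”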

[8] = AUClast in rat at 3 mg/kg, po by LC-MS method; format: ADME, organism-based; design: dose 3 mg/kg, route oral, time 0 - last; details: in vivo
Summary of the method: (§3)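 Single dose, 3 mg/kg, in mouse or rat. IV vehicle: DMSO:Tween 80:PEG-400:D5W 2:5:20:73 (v/v). PO vehicle: Phosol 53 MCT:PEG-400:Poloxamer 124:Cremophor RH40 40:20:20:20 (w/w). Acetonitrile protein precipitation, then LC-MS/MS in negative-ion MRM against an internal standard; LOQ ~20 ng/mL.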

[9] = Plasma clearance in dog at 1 mg/kg, iv by LC-MS method; format: ADME, organism-based, Canis lupus familiaris; summary of the method: as §2
[10] = Plasma clearance in mouse at 3 mg/kg, iv by LC-MS method; format: ADME, organism-based; summary of the method: as §3
[11] = Plasma clearance in rat at 3 mg/kg, iv by LC-MS method; format: ADME, organism-based; summary of the method: as §3
[12] = Half life in dog at 2.5 mg/kg, po by LC-MS method; format: ADME, organism-based, Canis lupus familiaris; details: in vivo; summary of the method: as §2
[13] = Drug level in mouse at 3 mg/kg, po at 24 hrs by LC-MS method; format: ADME, organism-based; details: in vivo, read-out: Drug uptake; summary of the method: as §3
[14] = Apparent volume of distribution in mouse at 3 mg/kg, iv by LC-MS method; format: ADME, organism-based; details: in vivo, read-out: Vc; summary of the method: as §3
[15] = AUClast in mouse at 3 mg/kg, po by LC-MS method; format: ADME, organism-based; design: dose 3 mg/kg, time 0 - last, route oral; details: in vivo; summary of the method: as §3
[16] = Apparent volume of distribution in monkey at 1 mg/kg, iv by LC-MS method; format: ADME, organism-based, Macaca mulatta; details: rhesus monkey, in vivo, read-out: Vc; summary of the method: as §2

For `COC(=O)N[C@H](C(=O)N1CCC[C@H]1c1nc2cc([C@H]3CC[C@H](c4cc5nc([C@@H]6CCCN6C(=O)[C@@H](NC(=O)OC)[C@@H](C)OC)[nH]c5cc4F)N3c3cc(F)c(N4CCC(c5ccc(F)cc5)CC4)c(F)c3)c(F)cc2[nH]1)[C@@H](C)OC` [PIBRENTASVIR], the fold change (FC) [1] was 6.7, the AUC(0-t) [2] was 2250 ng·h/mL and the Cmax [3] was 562 nM. For the same compound, the AUC(0-t) [4] was 6470 ng·h/mL, the fold change (FC) [5] was 6.7 and the fold change (FC) [6] was 0.6. The fold change (FC) [7] was 0.6, the AUC(0-t) [8] was 3600 ng·h/mL and the clearance [9] was 1.62 mL/min/kg. The clearance [10] was under 0.05 mL/min/kg, the clearance [11] was 1.17 mL/min/kg and the half-life [12] was 8.3 h. The concentration at 24 h [13] was 467 nM, the Vd [14] was 0.09 L/kg and the AUC(0-t) [15] was 20000 ng·h/mL. The Vd [16] was 0.07 L/kg.
